Measurements from ChEMBL document CHEMBL1221233, “4''-O-(omega-Quinolylamino-alkylamino)propionyl derivatives of selected macrolides with the activity against the key erythromycin resistant respiratory pathogens” (2010).
Converted amounts (≈) assume the structure as drawn.

Key:
Type in all cases: functional
Staphylococcus aureus [1] = assay: Antibacterial activity against inducible resistance to macrolide, licosamide and streptogramin Staphylococcus aureus 90256 by broth microdilution method
In short: (§1)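 Staphylococci were grown on Mueller-Hinton agar and then tested by CLSI-guideline broth microdilution against two-fold serial dilutions of compound. The result was recorded as the minimum inhibitory concentration.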

Streptococcus pyogenes [2] = assay: Antibacterial activity against constitutive MLS resistance sStreptococcus pyogenes 166 GR-Micro by broth microdilution method
In short: (§2)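 MIC by CLSI broth microdilution. In the streptococcal medium, 5% horse serum replaced lysed blood. Compounds were tested as two-fold serial dilutions. Strains were first grown on Columbia agar with 5% sheep blood. The MIC was read as the lowest concentration inhibiting growth.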

Streptococcus pneumoniae [3] = assay: Antibacterial activity against efflux-mediated macrolide-resistance Streptococcus pneumoniae Ci137 by broth microdilution method; in short: as §2
Streptococcus pneumoniae [4] = assay: Antibacterial activity against inducible resistance to macrolide and constitutive resistance to lincosamide Streptococcus pneumoniae 134 GR M by broth microdilution method; in short: as §2
Streptococcus pyogenes [5] = assay: Antibacterial activity against efflux-mediated macrolide-resistance Streptococcus pyogenes 2 Finland by broth microdilution method; in short: as §2
Haemophilus influenzae = assay: Antibacterial activity against Haemophilus influenzae ATCC 49247 by broth microdilution method
In short: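 MIC by broth microdilution following CLSI guidelines, expressed in units of lg/mL. Twofold dilutions prepared in 96-well plates. H. influenzae grown on Mueller-Hinton chocolate agar before testing.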

Staphylococcus aureus [6] = assay: Antibacterial activity against efflux-mediated macrolide-resistance Staphylococcus aureus PK1 by broth microdilution method; in short: as §1
Streptococcus pneumoniae [7] = assay: Antibacterial activity against constitutive MLS resistance Streptococcus pneumoniae 58 by broth microdilution method; in short: as §2

SMILES	MIC (Staphylococcus aureus [1])	MIC (Streptococcus pyogenes [2])	MIC (Streptococcus pneumoniae [3])	MIC (Streptococcus pneumoniae [4])	MIC (Streptococcus pyogenes [5])	MIC (Haemophilus influenzae)	MIC (Staphylococcus aureus [6])	MIC (Streptococcus pneumoniae [7])
CC[C@H]1OC(=O)[C@H](C)[C@@H](O[C@H]2C[C@@](C)(OC)[C@@H](OC(=O)CCNCCCCNc3ccc4c(=O)c(C(=O)O)cn(C)c4c3)[C@H](C)O2)[C@H](C)[C@@H](O[C@@H]2O[C@H](C)C[C@H](N(C)C)[C@H]2O)[C@](C)(O)C[C@@H](C)CN(C)[C@H](C)[C@@H](O)[C@]1(C)O	> 64 µg/mL	8 µg/mL (≈ 7.32 µM)	2 µg/mL (≈ 1.83 µM)	32 µg/mL (≈ 29.3 µM)	4 µg/mL (≈ 3.66 µM)	16 µg/mL (≈ 14.6 µM)	8 µg/mL (≈ 7.32 µM)	32 µg/mL (≈ 29.3 µM)
CC[C@H]1OC(=O)[C@H](C)[C@@H](O[C@H]2C[C@@](C)(OC)[C@@H](OC(=O)CCNCCCCNc3ccc4c(=O)c(C(=O)O)cn(CC)c4c3)[C@H](C)O2)[C@H](C)[C@@H](O[C@@H]2O[C@H](C)C[C@H](N(C)C)[C@H]2O)[C@](C)(O)C[C@@H](C)CN(C)[C@H](C)[C@@H](O)[C@]1(C)O	> 32 µg/mL	8 µg/mL (≈ 7.23 µM)	1 µg/mL (≈ 0.904 µM)	8 µg/mL (≈ 7.23 µM)	8 µg/mL (≈ 7.23 µM)	> 32 µg/mL	4 µg/mL (≈ 3.62 µM)	2 µg/mL (≈ 1.81 µM)
CC[C@H]1OC(=O)[C@H](C)[C@@H](O[C@H]2C[C@@](C)(OC)[C@@H](OC(=O)CCNCCCCNc3ccc4c(=O)c(C(=O)O)cn(C5CC5)c4c3)[C@H](C)O2)[C@H](C)[C@@H](O[C@@H]2O[C@H](C)C[C@H](N(C)C)[C@H]2O)[C@](C)(O)C[C@@H](C)CN(C)[C@H](C)[C@@H](O)[C@]1(C)O	8 µg/mL (≈ 7.15 µM)	4 µg/mL (≈ 3.58 µM)	0.5 µg/mL (≈ 0.447 µM)	8 µg/mL (≈ 7.15 µM)	1 µg/mL (≈ 0.894 µM)	8 µg/mL (≈ 7.15 µM)	2 µg/mL (≈ 1.79 µM)	4 µg/mL (≈ 3.58 µM)
CC[C@H]1OC(=O)[C@H](C)[C@@H](O[C@H]2C[C@@](C)(OC)[C@@H](OC(=O)CCNCCNc3cc4c(=O)c(C(=O)O)cn(C5CC5)c4cc3Cl)[C@H](C)O2)[C@H](C)[C@@H](O[C@@H]2O[C@H](C)C[C@H](N(C)C)[C@H]2O)[C@](C)(O)C[C@@H](C)CN(C)[C@H](C)[C@@H](O)[C@]1(C)O	0.5 µg/mL (≈ 0.445 µM)	≤ 0.125 µg/mL	≤ 0.125 µg/mL	≤ 0.125 µg/mL	≤ 0.125 µg/mL	1 µg/mL (≈ 0.889 µM)	0.25 µg/mL (≈ 0.222 µM)	≤ 0.125 µg/mL
CC[C@H]1OC(=O)[C@H](C)[C@@H](O[C@H]2C[C@@](C)(OC)[C@@H](OC(=O)CCNCCNc3cc4c(cc3F)c(=O)c(C(=O)O)cn4C3CC3)[C@H](C)O2)[C@H](C)[C@@H](O[C@@H]2O[C@H](C)C[C@H](N(C)C)[C@H]2O)[C@](C)(O)C[C@@H](C)CN(C)[C@H](C)[C@@H](O)[C@]1(C)O	0.5 µg/mL (≈ 0.451 µM)	2 µg/mL (≈ 1.8 µM)	0.25 µg/mL (≈ 0.226 µM)	1 µg/mL (≈ 0.902 µM)	1 µg/mL (≈ 0.902 µM)	2 µg/mL (≈ 1.8 µM)	0.5 µg/mL (≈ 0.451 µM)	0.25 µg/mL (≈ 0.226 µM)
CC[C@H]1OC(=O)[C@H](C)[C@@H](O[C@H]2C[C@@](C)(OC)[C@@H](OC(=O)CCNCCNc3cc4c(=O)c(C(=O)OC)cn(C5CC5)c4cc3Cl)[C@H](C)O2)[C@H](C)[C@@H](O[C@@H]2O[C@H](C)C[C@H](N(C)C)[C@H]2O)[C@](C)(O)C[C@@H](C)CN(C)[C@H](C)[C@@H](O)[C@]1(C)O	> 64 µg/mL	≤ 0.125 µg/mL	≤ 0.125 µg/mL	≤ 0.125 µg/mL	≤ 0.125 µg/mL	8 µg/mL (≈ 7.02 µM)	8 µg/mL (≈ 7.02 µM)	≤ 0.125 µg/mL
CC[C@H]1OC(=O)[C@H](C)[C@@H](O[C@H]2C[C@@](C)(OC)[C@@H](OC(=O)CCNCCNc3ccc4c(c3)c(=O)c(C(=O)O)cn4C3CC3)[C@H](C)O2)[C@H](C)[C@@H](O[C@@H]2O[C@H](C)C[C@H](N(C)C)[C@H]2O)[C@](C)(O)C[C@@H](C)CN(C)[C@H](C)[C@@H](O)[C@]1(C)O	1 µg/mL (≈ 0.917 µM)	≤ 0.125 µg/mL	≤ 0.125 µg/mL	≤ 0.125 µg/mL	≤ 0.125 µg/mL	4 µg/mL (≈ 3.67 µM)	1 µg/mL (≈ 0.917 µM)	≤ 0.125 µg/mL
CC[C@H]1OC(=O)[C@H](C)[C@@H](O[C@H]2C[C@@](C)(OC)[C@@H](OC(=O)CCN(C)CCNc3cc4c(=O)c(C(=O)O)cn(C5CC5)c4cc3Cl)[C@H](C)O2)[C@H](C)[C@@H](O[C@@H]2O[C@H](C)C[C@H](N(C)C)[C@H]2O)[C@](C)(O)C[C@@H](C)CN(C)[C@H](C)[C@@H](O)[C@]1(C)O	0.5 µg/mL (≈ 0.439 µM)	≤ 0.125 µg/mL	≤ 0.125 µg/mL	≤ 0.125 µg/mL	≤ 0.125 µg/mL	1 µg/mL (≈ 0.878 µM)	0.5 µg/mL (≈ 0.439 µM)	≤ 0.125 µg/mL
CC[C@H]1OC(=O)[C@H](C)[C@@H](O[C@H]2C[C@@](C)(OC)[C@@H](OC(=O)CCN(C)CCNc3cc4c(cc3F)c(=O)c(C(=O)O)cn4C3CC3)[C@H](C)O2)[C@H](C)[C@@H](O[C@@H]2O[C@H](C)C[C@H](N(C)C)[C@H]2O)[C@](C)(O)C[C@@H](C)CN(C)[C@H](C)[C@@H](O)[C@]1(C)O	2 µg/mL (≈ 1.78 µM)	2 µg/mL (≈ 1.78 µM)	≤ 0.125 µg/mL	0.25 µg/mL (≈ 0.223 µM)	≤ 0.125 µg/mL	4 µg/mL (≈ 3.56 µM)	1 µg/mL (≈ 0.891 µM)	0.25 µg/mL (≈ 0.223 µM)
CC[C@H]1OC(=O)[C@H](C)[C@@H](O[C@H]2C[C@@](C)(OC)[C@@H](OC(=O)CCN(C)CCNc3cc4c(=O)c(C(=O)OC)cn(C5CC5)c4cc3Cl)[C@H](C)O2)[C@H](C)[C@@H](O[C@@H]2O[C@H](C)C[C@H](N(C)C)[C@H]2O)[C@](C)(O)C[C@@H](C)CN(C)[C@H](C)[C@@H](O)[C@]1(C)O	> 64 µg/mL	1 µg/mL (≈ 0.867 µM)	≤ 0.125 µg/mL	0.5 µg/mL (≈ 0.434 µM)	≤ 0.125 µg/mL	8 µg/mL (≈ 6.94 µM)	16 µg/mL (≈ 13.9 µM)	0.5 µg/mL (≈ 0.434 µM)
CC[C@H]1OC(=O)[C@H](C)[C@@H](O[C@H]2C[C@@](C)(OC)[C@@H](OC(=O)CCN(C)CCNc3ccc4c(c3)c(=O)c(C(=O)O)cn4C3CC3)[C@H](C)O2)[C@H](C)[C@@H](O[C@@H]2O[C@H](C)C[C@H](N(C)C)[C@H]2O)[C@](C)(O)C[C@@H](C)CN(C)[C@H](C)[C@@H](O)[C@]1(C)O	1 µg/mL (≈ 0.905 µM)	≤ 0.125 µg/mL	≤ 0.125 µg/mL	0.25 µg/mL (≈ 0.226 µM)	0.5 µg/mL (≈ 0.453 µM)	4 µg/mL (≈ 3.62 µM)	1 µg/mL (≈ 0.905 µM)	≤ 0.125 µg/mL
CC[C@H]1OC(=O)[C@H](C)[C@@H](O[C@H]2C[C@@](C)(OC)[C@@H](OC(=O)CCNCCNc3ccc4c(c3)c(=O)c(C(=O)O)cn4C3CC3)[C@H](C)O2)[C@H](C)[C@@H](O[C@@H]2O[C@H](C)C[C@H](N(C)C)[C@H]2O)[C@](C)(O)C[C@@H](C)CN(C)[C@H](C)[C@H]2OC(=O)O[C@@]21C	2 µg/mL (≈ 1.79 µM)	≤ 0.125 µg/mL	≤ 0.125 µg/mL	0.25 µg/mL (≈ 0.224 µM)	0.25 µg/mL (≈ 0.224 µM)	2 µg/mL (≈ 1.79 µM)	1 µg/mL (≈ 0.896 µM)	0.25 µg/mL (≈ 0.224 µM)
CC[C@H]1OC(=O)[C@H](C)[C@@H](O[C@H]2C[C@@](C)(OC)[C@@H](OC(=O)CCN(C)CCNc3cc4c(=O)c(C(=O)O)cn(C5CC5)c4cc3Cl)[C@H](C)O2)[C@H](C)[C@@H](O[C@@H]2O[C@H](C)C[C@H](N(C)C)[C@H]2O)[C@](C)(O)C[C@@H](C)CN(C)[C@H](C)[C@H]2OC(=O)O[C@@]21C	2 µg/mL (≈ 1.72 µM)	1 µg/mL (≈ 0.858 µM)	≤ 0.125 µg/mL	2 µg/mL (≈ 1.72 µM)	≤ 0.125 µg/mL	4 µg/mL (≈ 3.43 µM)	1 µg/mL (≈ 0.858 µM)	1 µg/mL (≈ 0.858 µM)
CC[C@H]1OC(=O)[C@H](C)[C@@H](O[C@H]2C[C@@](C)(OC)[C@@H](OC(=O)CCN(C)CCNc3cc4c(cc3F)c(=O)c(C(=O)O)cn4C3CC3)[C@H](C)O2)[C@H](C)[C@@H](O[C@@H]2O[C@H](C)C[C@H](N(C)C)[C@H]2O)[C@](C)(O)C[C@@H](C)CN(C)[C@H](C)[C@H]2OC(=O)O[C@@]21C	4 µg/mL (≈ 3.48 µM)	16 µg/mL (≈ 13.9 µM)	≤ 0.125 µg/mL	2 µg/mL (≈ 1.74 µM)	≤ 0.125 µg/mL	8 µg/mL (≈ 6.97 µM)	2 µg/mL (≈ 1.74 µM)	1 µg/mL (≈ 0.871 µM)
CC[C@H]1OC(=O)[C@H](C)[C@@H](O[C@H]2C[C@@](C)(OC)[C@@H](OC(=O)CCN(C)CCNc3ccc4c(c3)c(=O)c(C(=O)O)cn4C3CC3)[C@H](C)O2)[C@H](C)[C@@H](O[C@@H]2O[C@H](C)C[C@H](N(C)C)[C@H]2O)[C@](C)(O)C[C@@H](C)CN(C)[C@H](C)[C@H]2OC(=O)O[C@@]21C	8 µg/mL (≈ 7.08 µM)	0.5 µg/mL (≈ 0.442 µM)	≤ 0.125 µg/mL	1 µg/mL (≈ 0.885 µM)	≤ 0.125 µg/mL	4 µg/mL (≈ 3.54 µM)	1 µg/mL (≈ 0.885 µM)	1 µg/mL (≈ 0.885 µM)
CC[C@H]1OC(=O)[C@H](C)[C@@H](O[C@H]2C[C@@](C)(OC)[C@@H](OC(=O)CCNCCNc3cc4c(=O)c(C(=O)O)cn(C5CC5)c4cc3Cl)[C@H](C)O2)[C@H](C)[C@@H](O[C@@H]2O[C@H](C)C[C@H](N(C)C)[C@H]2O)[C@](C)(O)C[C@@H](C)CN(C)[C@H](C)[C@H]2OC(=O)O[C@@]21C	1 µg/mL (≈ 0.869 µM)	≤ 0.125 µg/mL	≤ 0.125 µg/mL	≤ 0.125 µg/mL	≤ 0.125 µg/mL	2 µg/mL (≈ 1.74 µM)	0.5 µg/mL (≈ 0.434 µM)	≤ 0.125 µg/mL
CC[C@H]1OC(=O)[C@H](C)[C@@H](O[C@H]2C[C@@](C)(OC)[C@@H](OC(=O)CCNCCNc3cc4c(cc3F)c(=O)c(C(=O)O)cn4C3CC3)[C@H](C)O2)[C@H](C)[C@@H](O[C@@H]2O[C@H](C)C[C@H](N(C)C)[C@H]2O)[C@](C)(O)C[C@@H](C)CN(C)[C@H](C)[C@H]2OC(=O)O[C@@]21C	1 µg/mL (≈ 0.882 µM)	≤ 0.125 µg/mL	≤ 0.125 µg/mL	≤ 0.125 µg/mL	≤ 0.125 µg/mL	2 µg/mL (≈ 1.76 µM)	0.25 µg/mL (≈ 0.22 µM)	≤ 0.125 µg/mL
